An excerpt weighted towards active compounds, which were near 2.1% of everything screened.
PP5 primary – blocks human protein phosphatase 5 activity; P53041; purified PP5c, OMFP substrate fluorescence; inhibition, % at 6.7 µM; actives 0.18% (n = 320,000);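 active = inhibition above the campaign's mean inhibition across all tested compounds plus 3 SD, cut at about 9.5% in these data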;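 note: 0% = DMSO only and 100% = 100 µM cantharidin control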
TDP2 absorb – TDP2 (human) inhibition, absorbance primary screen | O95551 | recombinant TDP2, T5PNP hydrolysis, p-nitrophenol absorbance 415 nm | actives 0.34% (n = 370,000) | inhibition, % at 12.8 µM | AID 720702;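 active = inhibition above the mean of all tested compounds plus 3 SD, set per campaign, cut at about 25% in these data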;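 note: 0% = DMSO with enzyme and 100% = buffer with substrate but no TDP2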
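System: recombinant human TDP2 / Amount: 120 nM TDP2 per well / Also added: 5 mM T5PNP chromogenic substrate / Doses: 12.8 µM single point, 1% DMSO / Incubation: 2 h at 37 °C / Detection: p-Nitrophenol epi absorbance / Evaluation: % inhibition relative to enzyme-containing and enzyme-free wells / Repeats: singlicate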
Apaf-1 inh – inhibitors of human Apaf-1 apoptosome. reconstituted apoptosome caspase-3 activity, DEVD-Rh110 fluorescence. inhibition, % at 20 µM. actives 0.71% (n = 330,000); active = inhibition of at least 40% at 20 µM;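 note: plate controls were DMSO wells for no effect and DEVD-CHO caspase inhibitor wells for full effect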
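System – cell-free apoptosome with Apaf-1, procaspase-3 and caspase-9 · Buffer or medium – pH 7.5 Hepes buffer with CHAPS, BSA, DTT · Also added – cytochrome c with DEVD-Rh110 · Times – 30 min compound preincubation, 50 min activation, room temperature · Technique – Rh110 fluorescence intensity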
GSTO1 counter – blocks human GSTO1 in RBBP9 counter-screen. AID 1974. inhibition, % at 5.96 µM. P78417. recombinant GSTO1, activity-based probe fluorescence polarization. actives 1.1% (n = 300,000);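 active = inhibition above the campaign mean inhibition plus 3 SD, cut at about 35% in these data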;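 note: 0% = GSTO1-1 with DMSO and 100% = wells lacking GSTO1-1 enzyme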
PP1 inh – blocks human PP1-alpha phosphatase, a PP5 counter-screen | purified PP1alpha, OMFP fluorescence | actives 0.9% (n = 320,000) | inhibition, % at 6.7 µM | P62136;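 active = inhibition above the mean inhibition of all tested compounds plus 3 SD, computed separately for each screening campaign, cut at about 15% in these data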
Apaf-1 inh conf – confirmation of Apaf-1 inhibitors; shares compounds with Apaf-1 inh; reconstituted apoptosome, caspase-3 DEVD-Rh110 fluorescence; inhibition, % at 20 µM; actives 25% (n = 1,800); AID 504614;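 active = mean inhibition of at least 40% at 20 µM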;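 note: plate controls were DMSO wells for no effect and DEVD-CHO caspase inhibitor control wells for full effect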
Rh110 interf inh – counter-screen for Apaf-1 inhibitors: fluorescence interference | shares compounds with Apaf-1 inh | Rh110 fluorescence interference, quenched caspase reaction | activation (fluorescence interference), % at 20 µM | 1,800 tested, under 10 active | AID 504615;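 active = signal rise of 40% or more at 20 µM, treated as a fluorescence artifact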
Apaf1 inh interf – shows fluorescence interference in the Apaf-1 inhibitor assay format; IC50, µM; shares compounds with Apaf-1 inh; 460 tested, under 10 active; AID 588538; fluorescence interference counterscreen, Apaf-1 assay format; call rule not given here
* marks the source's active call; other numbers are inactive results.

How did O=C(NC1CC1)C1=C[C@H](c2ccc(C(F)(F)F)cc2)C[C@H](OCCCCO)O1 do in these assays?
PP5 primary: -3.9; TDP2 absorb: 1.1; Apaf-1 inh: 50.3*; GSTO1 counter: -5.1; PP1 inh: 5.7; Apaf-1 inh conf: 3.6; Rh110 interf inh: 9.0

How did COC(=O)C1=C(C)N(Cc2ccccc2)C(=NCc2cccc(Cl)c2)N[C@H]1c1ccccc1 do in these assays?
Apaf-1 inh: 56.0*; Apaf-1 inh conf: 15.8; Rh110 interf inh: 12.4

What do the screens show for `CC1(C)CC(=O)C2=C(C1)OC(N)=C(C#N)C2c1cccs1` (centres undefined)?
PP5 primary: -3.9; TDP2 absorb: 3.7; Apaf-1 inh: -4.1; GSTO1 counter: -0.5; PP1 inh: -0.9

How did O=C(NCCN1CCC(Cc2ccccc2)CC1)C1CCCN(S(=O)(=O)c2ccc(Br)s2)C1 (centres undefined) do in these assays?
TDP2 absorb: 3.8

What do the screens show for `CCOC(=O)c1cc2cc3ccccc3cc2[nH]1`?
PP5 primary: 8.8; TDP2 absorb: -4.2; Apaf-1 inh: 58.4*; GSTO1 counter: 5.1; PP1 inh: -3.6; Apaf-1 inh conf: 10.8; Rh110 interf inh: 6.7

How did C#CCOCCOCCOCCNc1nc(N2CCN(C(=O)[C@H](CCCCN)n3cc([C@@H](N)CC(C)C)nn3)CC2)nc(N2CCN(C(=O)[C@H](Cc3cc4ccccc4[nH]3)n3cc([C@@H](N)CC(C)C)nn3)CC2)n1 do in these assays?
TDP2 absorb: -2.6

What do the screens show for `Cc1ccc(CC#N)c(-c2c(CC#N)ccc(C)c2C)c1C`?
TDP2 absorb: 1.3

Results for CCCC[C@H]1C2CC(OC(=O)Nc3ccccc3Cl)C(C2)[C@H]2CCCCN21 (some centres undefined) ?
TDP2 absorb: -0.2

What do the screens show for `O=C(NC1CCCc2c1cnn2-c1ccc(F)cc1F)c1cccs1` (centres undefined)?
TDP2 absorb: 10.9

Results for COC(=O)C1=C(C)N(Cc2ccccc2)C(=NCc2ccccc2)N[C@H]1c1ccccc1 ?
TDP2 absorb: 1.2; Apaf-1 inh: 47.2*; Apaf-1 inh conf: 13.4; Rh110 interf inh: 18.5

What do the screens show for `Cc1ccccc1C(=O)Nc1nc(-c2cccnc2)cs1`?
PP5 primary: -0.7; TDP2 absorb: 4.8; Apaf-1 inh: 13.1; GSTO1 counter: 2.1; PP1 inh: 0.6

How did COc1cc2c(cc1OC)CN(Cc1cc(=O)n3c(-c4ccccc4)csc3n1)CC2 do in these assays?
PP5 primary: 0.2; TDP2 absorb: 3.6; Apaf-1 inh: 41.9*; GSTO1 counter: 9.0; PP1 inh: 6.2; Apaf-1 inh conf: 11.3; Rh110 interf inh: 8.2

What do the screens show for `O=C(NCCc1c[nH]c2ccccc12)OCc1cn(Cc2ccccc2F)nn1`?
TDP2 absorb: -6.6

What do the screens show for `FC(F)(F)c1ccc(-c2cccc3c2C2CC3CCN2Cc2ccc3c(c2)OCO3)cc1` (centres undefined)?
TDP2 absorb: 6.1

What do the screens show for `CN1[C@H](Cc2ccccc2)COc2cc(N3CCSCC3)ccc2S1(=O)=O`?
TDP2 absorb: 5.3

Results for O=C(CSc1nnc(-c2cccc(Cl)c2)n1Cc1ccco1)Nc1ccc2c(c1)OCO2 ?
TDP2 absorb: 4.4

What do the screens show for `O=C1C(NS(=O)(=O)c2cccs2)=C(N2CCN(c3ccccc3)CC2)C(=O)c2ccccc21`?
PP5 primary: -1.4; TDP2 absorb: 1.3; Apaf-1 inh: 41.2*; GSTO1 counter: 12.9; PP1 inh: -2.2; Apaf-1 inh conf: 25.2; Rh110 interf inh: 5.2

What do the screens show for `CC1(C(=O)Nc2cccc3ccccc23)CC1(Br)Br` (centres undefined)?
PP5 primary: 2.1; TDP2 absorb: 5.3; Apaf-1 inh: 56.2*; GSTO1 counter: 15.9; PP1 inh: 1.1; Apaf-1 inh conf: 15.9; Rh110 interf inh: 3.8

How did CC(=O)c1ccc(NC(=O)CC2Nc3cccc4cccc(c34)NC2=O)cc1 (centres undefined) do in these assays?
PP5 primary: -0.7; TDP2 absorb: -1.1; Apaf-1 inh: 88.7*; GSTO1 counter: 41.0*; PP1 inh: 4.0; Apaf-1 inh conf: 15.5; Rh110 interf inh: 2.6

How did C#CCn1c2ccccc2c(=O)n1CCOc1ccccc1OC do in these assays?
TDP2 absorb: 3.5

How did C=CC[C@@H](Cc1ccc(F)cc1)C(=O)OC[C@H]1CCCN1C(=O)[C@@H](CC=C)CC(=O)N[C@H](CO)Cc1ccccc1 do in these assays?
TDP2 absorb: -1.6; Apaf-1 inh: 40.9*; Apaf-1 inh conf: 18.8; Rh110 interf inh: 7.5

How did CCOC(=O)CSc1nc2sc3c(c2c(=O)[nH]1)CC(C)(CC)OC3 (centres undefined) do in these assays?
PP5 primary: 3.2; TDP2 absorb: -1.6; Apaf-1 inh: 16.4; GSTO1 counter: -3.2; PP1 inh: -7.3

Results for CCOC(=O)C1CCN(S(=O)(=O)c2ccc3c4c2CC(=O)N4CC(C)S3)CC1 (centres undefined) ?
PP5 primary: 2.8; TDP2 absorb: 3.4; Apaf-1 inh: 44.4*; GSTO1 counter: -2.5; PP1 inh: -2.0; Apaf-1 inh conf: 39.3; Rh110 interf inh: 17.9

What do the screens show for `CCN1CCc2c(sc(NC(=O)c3ccc(C(=O)c4ccccc4)cc3)c2C(N)=O)C1`?
PP5 primary: 4.1; TDP2 absorb: -4.8; Apaf-1 inh: 43.6*; GSTO1 counter: -34.9; PP1 inh: 3.3; Apaf-1 inh conf: 21.3; Rh110 interf inh: 10.2

How did Cc1ccc(/C=C/c2onc(C)c2S(=O)(=O)N2CCC(C(=O)N3CCN(C)CC3)CC2)cc1 do in these assays?
PP5 primary: 1.9; TDP2 absorb: -9.6; Apaf-1 inh: 45.4*; GSTO1 counter: 0.3; PP1 inh: 0.8; Apaf-1 inh conf: 14.6; Rh110 interf inh: 11.0

What do the screens show for `Cc1ccc(-n2c(SCC(=O)Nc3cc(C)on3)nc3c([nH]c4ccccc43)c2=O)cc1`?
PP5 primary: 2.2; TDP2 absorb: 6.0; Apaf-1 inh: 53.6*; GSTO1 counter: -3.9; PP1 inh: 3.0; Apaf-1 inh conf: 14.1; Rh110 interf inh: -4.6

How did N#Cc1c(-c2ccc(Br)cc2)cc(-c2cccnc2)nc1N do in these assays?
PP5 primary: 2.4; TDP2 absorb: -1.1; Apaf-1 inh: 0.8; GSTO1 counter: -1.6; PP1 inh: -1.6

Assay outcomes: PubChem, several laboratories
